# High-throughput results from PubChem BioAssay.
# MC4R antagonist: MC4R antagonists of cAMP signaling, primary screen, cell-based, TR-FRET, antagonist arm of biased-ligand search | Melanocortin receptor 4 (Homo sapiens), P32245 | AID 540295, 2011 | actives 0.48% (n = 360,000) | inhibition, % at 6.5 µM | MC4R-expressing cells, MTII-stimulated cAMP, LANCE TR-FRET;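 active means inhibition above its plate's cutoff, the mean of tested wells on that plate plus 3 SD, cut at about 29% in these data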;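 further: 0% = Melanotan II alone and 100% = Melanotan II plus saturating MCL0020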
#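 System – human MC4R-expressing U2OS cells · Also added – Melanotan II · Dosing – one concentration, 6.5 µM nominal · Timing – 30-min compound, 1-h challenge, 1-h detection, room temperature · Measured by – Eu-cAMP/anti-cAMP TR-FRET, emission 671 nm · Replicates – singlicate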
# MC4R barr agon: MC4R agonists recruiting beta-arrestin, primary screen, cell-based, luminescence, agonist arm of biased-ligand search. AID 540308, 2011. Melanocortin receptor 4 (Homo sapiens), P32245. U2OS MC4R beta-arrestin complementation; percent of melanotan II response, DMSO zero. actives 0.98% (n = 360,000). activation, % at 8.9 µM;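 active means activation above a per-plate cutoff, the mean activation of sample wells on that plate plus 3 SD, cut at about 8% in these data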
# B2AR ag: beta2AR agonists driving receptor internalization, primary screen, cell-based, FAP fluorogen, flow cytometry. actives 0.43% (n = 340,000). Beta-2 adrenergic receptor (Homo sapiens), P07550. Am2.2-beta2AR cells. response, % (test concentration not listed). AID 504454, 2011;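 active means response above a set limit, near 3 SD of response in nonfluorescent compounds, cut at about 42% in these data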
# ABHD5-PLIN5 inh: ABHD5-PLIN5 interaction inhibitors, primary screen, cell lysate, split luciferase complementation, luminescence. Perilipin-5 (Homo sapiens) + 1-acylglycerol-3-phosphate O-acyltransferase ABHD5 (Homo …. Split G. princeps luciferase complementation, 4 h. inhibition, % at 4 µM. actives 0.78% (n = 360,000);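 active means inhibition above the mean inhibition across every tested compound plus 3 SD, cut at about 22% in these data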;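 further: 0% = DMSO only wells and the 100% control is not disclosed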
# PfG6PD inh: PfG6PD enzyme inhibitors, primary screen, biochemical, fluorescence intensity, uHTS | glucose-6-phosphate dehydrogenase-6-phosphogluconolactonase (Plasmodium falciparum 3D7) | PfGluPho enzyme, NADPH resazurin-diaphorase fluorescence | inhibition, % at 20 µM | actives 0.78% (n = 350,000);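 active means inhibition reaching at least a set limit at 20 µM in the primary screen, cut at about 59% in these data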;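 further: 0% = DMSO wells with substrate and 100% = DMSO wells lacking glucose-6-phosphate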
# PfG6PD confirm: PfG6PD inhibitors, hit retest, confirmation, biochemical, fluorescence intensity, single concentration. shares compounds with PfG6PD inh. recombinant PfGluPho, NADPH-diaphorase-resazurin fluorescence. inhibition, % at 20 µM. actives 34% (n = 2,400);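 active means inhibition of at least 50% at 20 µM in any single replicate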;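 further: 0% = DMSO with substrate and 100% = DMSO lacking glucose-6-phosphate substrate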
# Diaph ctr 10uM: diaphorase inhibitors and chemical oxidizers, confirmation, counter-screen for P. falciparum G6PD inhibitor project, biochemical, fluorescence intensity, 10 µM NADPH. actives 39% (n = 820). diaphorase-coupled resazurin reduction, NADPH 10 uM. AID 504862, 2011. shares compounds with PfG6PD inh. inhibition, % at 20 µM;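 active means average inhibition reaching 50% or more with the compound at 20 µM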;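 further: resorufin red fluorescence formed as diaphorase reduces resazurin using NADPH; 0% = DMSO with enzyme and 100% = DMSO without enzyme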
# Diaph ctr 30uM: diaphorase inhibitors and chemical oxidizers, confirmation, counter-screen for P. falciparum G6PD inhibitor project, biochemical, fluorescence intensity, 30 µM NADPH | actives 29% (n = 820) | inhibition, % at 20 µM | shares compounds with PfG6PD inh | Diaphorase/resazurin coupled assay, resorufin fluorescence | AID 504863, 2011;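 active means inhibition averaging 50% or more, tested at 20 µM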;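 further: 0% = DMSO with enzyme and 100% = DMSO wells lacking diaphorase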
# The depositor's hits bear a star; / = no result given. Compounds with a hit are over-represented: about 3% of the library has one in this group of screens.
SMILES,MC4R antagonist,MC4R barr agon,B2AR ag,ABHD5-PLIN5 inh,PfG6PD inh,PfG6PD confirm,Diaph ctr 10uM,Diaph ctr 30uM
O=C(O)CCNc1cc(N2CCN(C(=O)c3ccco3)CC2)c2noc3c2c1C(=O)c1ccccc1-3,-9,-3,-3,-2,80*,24,/,/
CCOc1ccc(-c2nnc(SCc3nnc(-c4ccccc4)o3)n2-c2ccccc2F)cc1,2,-1,-14,-1,85*,37,/,/
COc1ccc(-c2nnc(SCc3c(C)noc3C)o2)cc1,1,-1,-3,6,-13,/,/,/
Cc1ccccc1C(C(=O)NC1CCCCC1)N(C(=O)CNC(=O)c1ccco1)c1cccnc1 (centres undefined),27,-2,0,4,8,/,/,/
COc1cccc(C2(c3cccc(OC)c3)CC2C(=O)Nc2ccc(F)cc2)c1 (centres undefined),8,5,0,-7,115*,57*,56*,37
COc1cc(NC(=O)c2cc(C)on2)cc(OC)c1OC,10,-1,0,0,-4,/,/,/
COc1ccccc1Nc1nnc(SCc2cc(=O)n3ccsc3n2)s1,16,-2,7,-7,67*,40,/,/
COc1cccc(CNC(=O)c2ccc(S(=O)(=O)N3CCCCC3)cc2)c1,0,0,/,-4,12,/,/,/
CS(=O)(=O)c1ccc(Oc2ccc(-c3nnco3)cc2)c([N+](=O)[O-])c1,5,2,-16,-6,-22,/,/,/
C[C@]12c3[nH]c4cc(-c5ccco5)ccc4c3CCN1C(=O)[C@@H](CC(=O)NCCC1=CCCCC1)C[C@@H]2C(=O)N1CCOCC1,12,-2,4,5,25,/,/,/
CCCCN1C(=O)C(CC(=O)NC2CC2)CC(C(=O)N(CC)CC)=C1C (centres undefined),-1,-1,/,2,-5,/,/,/
Cc1ccc2nc(Nc3nc(-c4ccccc4)cc(=O)[nH]3)nc(C)c2c1,-8,-1,-8,7,-1,/,/,/
CC(=O)Nc1ccc(S(=O)(=O)NNC(=O)c2ccc([N+](=O)[O-])cc2)cc1,-2,-1,4,-1,-6,/,/,/
Cc1cc(C(=O)Cn2nnc3ccccc3c2=O)c(C)n1-c1ccccc1F,-12,1,11,6,65*,19,/,/
COc1cc(NCCCCCCN)c2ncccc2c1OC,-9,0,3,-18,90*,46,/,/
CCOC(=O)c1[nH]c2ccccc2c1NC(=O)c1ccc2c(c1)OCO2,-1,1,10,8,-12,/,/,/
COc1ccc2c(c1)c(C(=O)N/N=C/c1cccc(Br)c1)c(C)n2C,4,0,6,-5,115*,87*,88*,65*
COc1ccc(C(=O)Nc2nnc(S(=O)(=O)N3CCOCC3)s2)cc1,-1,0,3,-1,78*,51*,39,32
Cc1ccc(Cc2c(-c3ccc(C)cc3)nc3cc(C)ccn23)cc1,-8,1,/,-7,63*,6,/,/
COc1ccc(-c2cn3cc(C)ccc3n2)cc1Br,-7,0,14,4,103*,54*,45,30
Cc1ccc(-c2cc(C(=O)O)c3ccccc3n2)s1,2,-2,-1,-5,-7,/,/,/
O=C(Oc1ccc(Br)cc1C(=S)N1CCOCC1)c1ccc([N+](=O)[O-])cc1[N+](=O)[O-],6,-3,11,7,60*,22,/,/
Cc1ccc(-c2csc(NC(=O)c3ccc(Br)cc3)c2C(=O)O)cc1,2,-1,8,-3,117*,53*,40,35
Cc1[nH]c2ccccc2c1/C=N/NC(N)=S,5,-3,1,-6,6,/,/,/
Cc1cccc(C)c1NC(=O)/C(C#N)=C/c1ccc(-c2ccc(C(=O)O)cc2)o1,8,-1,7,4,3,/,/,/
